# Test results taken from ChEMBL document CHEMBL4382192, “Discovery of a potent dual ALK and EGFR T790M inhibitor” (Eur J Med Chem, 2017).
# How the values were obtained:
# [1] = target: MAP kinase-interacting serine/threonine-protein kinase 1 (Homo sapiens) (UniProt Q9BUB5); experiment: Binding affinity to wild-type human full length MKNK1 (M1 to L424 residues) expressed in mammalian expression system assessed as residual binding level at 1 uM by Kinomescan method relative to control
# Method in brief: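 Single-point kinome-wide KINOMEscan binding panel, test compound at 1 μM, run by the provider's standard protocol.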
# [2] = test system: Proto-oncogene tyrosine-protein kinase receptor Ret (Homo sapiens), P07949 [M918T]; experiment: Binding affinity to human partial length RET M918T mutant (E713 to D1014 residues) expressed in bacterial expression system assessed as residual binding level at 1 uM by Kinomescan method relative to control
# Method in brief: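 Kinome-wide selectivity panel run by the KINOMEscan method, with the test compound at a single concentration of 1 μM. Wild-type and mutant kinases were profiled in the same screen.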
# [3] = target: Mitogen-activated protein kinase kinase kinase 3 (Homo sapiens) (UniProt Q99759); experiment: Binding affinity to wild-type human partial length MAP3K3 (E320 to Y626 residues) expressed in mammalian expression system assessed as residual binding level at 1 uM by Kinomescan method relative to control
# [4] = target: Serine/threonine-protein kinase 35 (Homo sapiens) (UniProt Q8TDR2); experiment: Binding affinity to wild-type human partial length STK35 (G182 to A534 residues) expressed in bacterial expression system assessed as residual binding level at 1 uM by Kinomescan method relative to control
# [5] = target: Transient receptor potential cation channel subfamily M member 6 (Homo sapiens) (UniProt Q9BX84); experiment: Binding affinity to wild-type human partial length TRPM6 (Q1723 to I1998 residues) expressed in mammalian expression system assessed as residual binding level at 1 uM by Kinomescan method relative to control
# [6] = target: NT-3 growth factor receptor (Homo sapiens) (UniProt Q16288); experiment: Binding affinity to wild-type human partial length TRKC (Q531 to G825 residues) expressed in mammalian expression system assessed as residual binding level at 1 uM by Kinomescan method relative to control
# [7] = target: Phosphatidylinositol 4-phosphate 3-kinase C2 domain-containing subunit beta (Homo sapiens) (UniProt O00750); experiment: Binding affinity to wild-type human partial length PIK3C2B (M1 to L1634 residues) expressed in mammalian expression system assessed as residual binding level at 1 uM by Kinomescan method relative to control
# [8] = target: Myosin light chain kinase family member 4 (Homo sapiens) (UniProt Q86YV6); experiment: Binding affinity to wild-type human partial length MYLK4 (V79 to S380 residues) expressed in bacterial expression system assessed as residual binding level at 1 uM by Kinomescan method relative to control
# [9] = target: Death-associated protein kinase 2 (Homo sapiens) (UniProt Q9UIK4); experiment: Binding affinity to wild-type human full length DAPK2 (M1 to S370 residues) expressed in bacterial expression system assessed as residual binding level at 1 uM by Kinomescan method relative to control
# [10] = target: Serine/threonine-protein kinase D3 (Homo sapiens) (UniProt O94806); experiment: Binding affinity to wild-type human partial length PRKD3 (S543 to E863 residues) expressed in bacterial expression system assessed as residual binding level at 1 uM by Kinomescan method relative to control
# Insulin receptor [11] = target: T1, Insulin receptor (Homo sapiens, UniProt P06213); experiment: Inhibition of recombinant His-tagged human InsR (1011 to 1382 residues) expressed in baculovirus expression system by Z-LYTE assay
# [12] = target: Activin receptor type-1B (Homo sapiens) (UniProt P36896); experiment: Binding affinity to wild-type human ACVR1B (S187 to I505 residues) expressed in bacterial expression system assessed as residual binding level at 1 uM by Kinomescan method relative to control
# [13] = target: Tyrosine-protein kinase receptor TYRO3 (Homo sapiens) (UniProt Q06418); experiment: Binding affinity to wild-type human partial length TYRO3 (S497 to T814 residues) expressed in bacterial expression system assessed as residual binding level at 1 uM by Kinomescan method relative to control
# [14] = target: Interferon-induced, double-stranded RNA-activated protein kinase (Homo sapiens) (UniProt P19525); experiment: Binding affinity to wild-type human partial length PRKR (F247 to C551 residues) expressed in bacterial expression system assessed as residual binding level at 1 uM by Kinomescan method relative to control
# [15] = target: Serine/threonine-protein kinase PLK3 (Homo sapiens) (UniProt Q9H4B4); experiment: Binding affinity to wild-type human partial length PLK3 (A42 to L334 residues) expressed in mammalian expression system assessed as residual binding level at 1 uM by Kinomescan method relative to control
# [16] = target: Membrane-associated tyrosine- and threonine-specific cdc2-inhibitory kinase (Homo sapiens) (UniProt Q99640); experiment: Binding affinity to wild-type human partial length PKMYT1 (A88 to G366 residues) expressed in bacterial expression system assessed as residual binding level at 1 uM by Kinomescan method relative to control
# [17] = target: Protein kinase C theta type (Homo sapiens) (UniProt Q04759); experiment: Binding affinity to wild-type human partial length PRKCQ (L350 to S706 residues) expressed in bacterial expression system assessed as residual binding level at 1 uM by Kinomescan method relative to control
# [18] = target: Serine/threonine-protein kinase PAK 2 (Homo sapiens) (UniProt Q13177); experiment: Binding affinity to wild-type human partial length PAK2 (P151 to R525 residues) expressed in bacterial expression system assessed as residual binding level at 1 uM by Kinomescan method relative to control
# Insulin receptor [19] = target: T1, Insulin receptor; experiment: Binding affinity to wild-type human partial length INSR (P997 to E1318 residues) expressed in mammalian expression system assessed as residual binding level at 1 uM by Kinomescan method relative to control
# [20] = target: RAC-beta serine/threonine-protein kinase (Homo sapiens) (UniProt P31751); experiment: Binding affinity to wild-type human partial length AKT2 expressed in bacterial expression system assessed as residual binding level at 1 uM by Kinomescan method relative to control
# [21] = target: Mitogen-activated protein kinase 15 (Homo sapiens) (UniProt Q8TD08); experiment: Binding affinity to wild-type human partial length ERK8 (M1 to P437 residues) expressed in bacterial expression system assessed as residual binding level at 1 uM by Kinomescan method relative to control
# [22] = test system: Phosphatidylinositol 4,5-bisphosphate 3-kinase catalytic subunit alpha isoform (Homo sapiens), P42336 [H1047Y]; experiment: Binding affinity to human partial length PIK3CA H1047Y mutant (R108 to N1068 residues) expressed in mammalian expression system assessed as residual binding level at 1 uM by Kinomescan method relative to control
# [23] = target: Mitogen-activated protein kinase kinase kinase kinase 3 (Homo sapiens) (UniProt Q8IVH8); experiment: Binding affinity to wild-type human partial length MAP4K3 (M1 to D301 residues) expressed in bacterial expression system assessed as residual binding level at 1 uM by Kinomescan method relative to control
# [24] = target: Ephrin type-A receptor 6 (Homo sapiens) (UniProt Q9UF33); experiment: Binding affinity to wild-type human partial length EPHA6 (Y700 to E1046 residues) expressed in bacterial expression system assessed as residual binding level at 1 uM by Kinomescan method relative to control
# T1 sequence (P06213 28-758 limits assumed): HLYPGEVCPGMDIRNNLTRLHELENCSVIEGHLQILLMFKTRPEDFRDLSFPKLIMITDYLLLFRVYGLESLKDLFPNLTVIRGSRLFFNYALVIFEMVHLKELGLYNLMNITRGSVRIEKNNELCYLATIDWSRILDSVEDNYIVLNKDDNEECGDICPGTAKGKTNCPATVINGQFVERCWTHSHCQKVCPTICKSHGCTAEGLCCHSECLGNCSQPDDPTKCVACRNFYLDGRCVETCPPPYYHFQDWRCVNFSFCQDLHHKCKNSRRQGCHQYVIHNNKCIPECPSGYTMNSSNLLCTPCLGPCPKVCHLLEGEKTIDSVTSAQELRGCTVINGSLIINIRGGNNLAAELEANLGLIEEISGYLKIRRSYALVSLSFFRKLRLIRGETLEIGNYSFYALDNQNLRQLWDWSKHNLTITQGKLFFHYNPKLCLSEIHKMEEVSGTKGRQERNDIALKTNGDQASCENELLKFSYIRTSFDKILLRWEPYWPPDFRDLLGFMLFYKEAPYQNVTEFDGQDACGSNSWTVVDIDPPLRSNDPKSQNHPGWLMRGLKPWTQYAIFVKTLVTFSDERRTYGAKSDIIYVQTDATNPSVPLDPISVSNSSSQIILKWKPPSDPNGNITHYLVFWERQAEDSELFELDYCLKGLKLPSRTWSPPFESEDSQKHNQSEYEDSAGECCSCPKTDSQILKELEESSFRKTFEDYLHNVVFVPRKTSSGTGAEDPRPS
# T1 sequence (P06213 763-1382 limits assumed): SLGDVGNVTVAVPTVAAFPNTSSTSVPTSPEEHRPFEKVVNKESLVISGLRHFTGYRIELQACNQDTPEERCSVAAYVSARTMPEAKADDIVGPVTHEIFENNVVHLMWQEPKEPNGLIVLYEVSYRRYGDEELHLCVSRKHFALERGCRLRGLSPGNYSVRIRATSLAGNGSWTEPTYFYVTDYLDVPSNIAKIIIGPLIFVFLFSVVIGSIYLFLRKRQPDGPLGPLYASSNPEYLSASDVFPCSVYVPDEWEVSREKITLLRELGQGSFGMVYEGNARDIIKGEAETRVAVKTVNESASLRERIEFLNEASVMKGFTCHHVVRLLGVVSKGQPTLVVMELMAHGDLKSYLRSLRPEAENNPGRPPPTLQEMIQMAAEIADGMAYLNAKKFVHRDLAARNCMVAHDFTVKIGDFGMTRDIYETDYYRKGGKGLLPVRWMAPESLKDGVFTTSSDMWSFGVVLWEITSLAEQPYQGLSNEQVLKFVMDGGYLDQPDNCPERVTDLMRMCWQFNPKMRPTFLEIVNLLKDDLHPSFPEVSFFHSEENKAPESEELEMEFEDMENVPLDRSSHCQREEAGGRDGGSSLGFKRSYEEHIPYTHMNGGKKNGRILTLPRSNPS
# Chain of Phosphatidylinositol 4,5-bisphosphate 3-kinase catalytic subunit alpha isoform (Homo sapiens), P42336 [H1047Y] (P42336 whole entry H1047Y, the tested form may be a part, canonical isoform): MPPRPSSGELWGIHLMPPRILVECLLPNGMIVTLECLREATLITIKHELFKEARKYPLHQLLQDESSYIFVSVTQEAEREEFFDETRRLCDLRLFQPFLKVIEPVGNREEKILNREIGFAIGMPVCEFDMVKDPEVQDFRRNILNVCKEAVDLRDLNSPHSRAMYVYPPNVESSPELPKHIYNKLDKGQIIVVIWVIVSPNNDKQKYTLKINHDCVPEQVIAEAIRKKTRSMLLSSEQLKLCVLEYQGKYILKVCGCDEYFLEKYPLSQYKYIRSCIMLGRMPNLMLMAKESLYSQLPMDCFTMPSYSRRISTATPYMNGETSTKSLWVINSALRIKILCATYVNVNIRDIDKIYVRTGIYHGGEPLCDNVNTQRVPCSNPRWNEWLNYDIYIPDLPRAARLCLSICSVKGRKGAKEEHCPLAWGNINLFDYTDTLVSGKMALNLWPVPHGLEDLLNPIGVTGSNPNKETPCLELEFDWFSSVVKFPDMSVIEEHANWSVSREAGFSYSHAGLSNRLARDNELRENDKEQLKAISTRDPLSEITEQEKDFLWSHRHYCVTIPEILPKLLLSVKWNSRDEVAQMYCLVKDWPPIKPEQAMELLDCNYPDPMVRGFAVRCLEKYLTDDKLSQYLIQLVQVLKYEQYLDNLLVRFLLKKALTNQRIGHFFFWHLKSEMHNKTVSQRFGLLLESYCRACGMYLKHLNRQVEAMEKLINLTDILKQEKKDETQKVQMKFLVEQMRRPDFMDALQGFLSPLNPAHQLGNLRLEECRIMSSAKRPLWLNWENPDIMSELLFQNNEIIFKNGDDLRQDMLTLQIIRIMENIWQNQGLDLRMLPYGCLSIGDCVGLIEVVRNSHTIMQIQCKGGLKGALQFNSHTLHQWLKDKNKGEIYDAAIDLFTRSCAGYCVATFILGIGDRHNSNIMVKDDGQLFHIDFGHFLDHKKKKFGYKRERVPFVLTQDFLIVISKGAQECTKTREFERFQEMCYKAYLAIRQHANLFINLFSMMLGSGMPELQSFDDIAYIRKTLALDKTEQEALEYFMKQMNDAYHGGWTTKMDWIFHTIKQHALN
# Chain of Mitogen-activated protein kinase kinase kinase kinase 3 (Homo sapiens) (Q8IVH8 whole entry, the tested form may be a part): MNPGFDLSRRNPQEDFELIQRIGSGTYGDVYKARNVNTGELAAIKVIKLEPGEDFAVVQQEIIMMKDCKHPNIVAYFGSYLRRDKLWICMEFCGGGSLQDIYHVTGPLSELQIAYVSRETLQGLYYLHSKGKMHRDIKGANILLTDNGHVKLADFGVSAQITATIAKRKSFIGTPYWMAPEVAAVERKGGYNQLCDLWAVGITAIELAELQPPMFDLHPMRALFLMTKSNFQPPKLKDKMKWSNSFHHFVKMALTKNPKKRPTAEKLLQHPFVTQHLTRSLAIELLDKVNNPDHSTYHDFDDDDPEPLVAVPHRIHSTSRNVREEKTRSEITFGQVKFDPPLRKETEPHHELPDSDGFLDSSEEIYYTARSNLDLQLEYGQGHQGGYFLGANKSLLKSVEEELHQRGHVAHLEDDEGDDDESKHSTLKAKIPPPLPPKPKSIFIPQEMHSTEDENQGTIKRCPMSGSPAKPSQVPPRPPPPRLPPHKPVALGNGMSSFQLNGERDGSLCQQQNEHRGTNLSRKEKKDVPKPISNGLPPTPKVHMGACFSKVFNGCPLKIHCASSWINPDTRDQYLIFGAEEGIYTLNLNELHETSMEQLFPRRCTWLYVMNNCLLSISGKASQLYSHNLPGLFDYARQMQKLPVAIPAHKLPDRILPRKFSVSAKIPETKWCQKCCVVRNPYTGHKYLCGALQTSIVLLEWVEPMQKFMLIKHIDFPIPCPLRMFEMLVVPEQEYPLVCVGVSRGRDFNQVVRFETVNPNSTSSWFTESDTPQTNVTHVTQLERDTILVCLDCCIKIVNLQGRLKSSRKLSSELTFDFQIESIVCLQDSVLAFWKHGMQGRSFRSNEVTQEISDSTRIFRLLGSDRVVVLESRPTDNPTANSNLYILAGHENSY
# Chain of Serine/threonine-protein kinase 35 (Homo sapiens) (Q8TDR2 whole entry, the tested form may be a part): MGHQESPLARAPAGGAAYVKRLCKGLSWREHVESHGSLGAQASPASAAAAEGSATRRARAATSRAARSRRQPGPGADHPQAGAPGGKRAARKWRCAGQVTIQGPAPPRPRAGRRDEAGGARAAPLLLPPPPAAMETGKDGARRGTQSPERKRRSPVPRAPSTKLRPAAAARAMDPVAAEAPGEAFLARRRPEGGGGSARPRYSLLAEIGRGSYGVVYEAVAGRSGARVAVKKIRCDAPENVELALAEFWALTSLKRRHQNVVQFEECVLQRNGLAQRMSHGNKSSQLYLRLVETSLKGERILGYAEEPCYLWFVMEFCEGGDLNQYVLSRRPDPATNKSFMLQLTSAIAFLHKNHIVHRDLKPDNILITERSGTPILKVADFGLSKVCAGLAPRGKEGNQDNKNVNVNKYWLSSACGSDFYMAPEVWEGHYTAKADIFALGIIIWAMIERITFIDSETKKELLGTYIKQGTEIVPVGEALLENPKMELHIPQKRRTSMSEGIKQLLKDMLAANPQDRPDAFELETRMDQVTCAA
# Chain of MAP kinase-interacting serine/threonine-protein kinase 1 (Homo sapiens) (Q9BUB5 whole entry, looked up, the tested form may be a part): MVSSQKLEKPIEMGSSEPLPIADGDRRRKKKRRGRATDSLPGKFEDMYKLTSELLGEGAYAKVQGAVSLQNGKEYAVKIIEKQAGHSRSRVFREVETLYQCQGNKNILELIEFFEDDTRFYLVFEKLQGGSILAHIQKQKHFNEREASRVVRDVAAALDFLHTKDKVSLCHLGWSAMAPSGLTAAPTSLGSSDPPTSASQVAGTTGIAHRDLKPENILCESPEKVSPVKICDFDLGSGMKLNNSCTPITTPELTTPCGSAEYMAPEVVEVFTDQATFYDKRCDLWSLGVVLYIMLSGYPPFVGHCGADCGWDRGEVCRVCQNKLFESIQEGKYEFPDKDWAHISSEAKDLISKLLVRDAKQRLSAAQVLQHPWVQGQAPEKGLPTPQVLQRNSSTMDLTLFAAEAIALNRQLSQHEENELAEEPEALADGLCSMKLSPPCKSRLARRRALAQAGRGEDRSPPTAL
# Chain of Mitogen-activated protein kinase 15 (Homo sapiens) (Q8TD08 whole entry, the tested form may be a part, canonical isoform): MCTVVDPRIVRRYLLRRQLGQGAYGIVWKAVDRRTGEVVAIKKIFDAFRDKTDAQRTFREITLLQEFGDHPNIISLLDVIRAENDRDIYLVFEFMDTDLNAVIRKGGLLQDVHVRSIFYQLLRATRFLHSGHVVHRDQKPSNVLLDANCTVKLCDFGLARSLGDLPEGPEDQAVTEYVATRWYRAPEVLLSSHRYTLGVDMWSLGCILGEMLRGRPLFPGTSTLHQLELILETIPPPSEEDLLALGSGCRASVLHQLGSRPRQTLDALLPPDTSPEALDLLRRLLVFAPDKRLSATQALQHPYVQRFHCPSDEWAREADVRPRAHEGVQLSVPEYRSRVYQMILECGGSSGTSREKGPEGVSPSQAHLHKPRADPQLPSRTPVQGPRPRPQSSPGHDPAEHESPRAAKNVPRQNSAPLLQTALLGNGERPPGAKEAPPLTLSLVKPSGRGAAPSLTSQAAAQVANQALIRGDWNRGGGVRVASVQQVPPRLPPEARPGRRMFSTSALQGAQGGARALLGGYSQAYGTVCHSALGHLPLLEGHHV
structure (smiles),measurement,setting,value
C=CC(=O)Nc1cc(Nc2ncc(Cl)c(Nc3ccccc3S(=O)(=O)C(C)C)n2)c(OC)cc1N(C)CCN(C)C,Activity,[1],90%
same,Activity,[2],9.7%
same,Activity,[3],17%
same,Activity,[4],71%
same,Activity,[5],52%
same,Activity,[6],85%
same,Activity,[7],69%
same,Activity,[8],98%
same,Activity,[9],47%
same,Activity,[10],0%
same,IC50,Insulin receptor [11],8 nM
same,Activity,[12],16%
same,Activity,[13],51%
same,Activity,[14],66%
same,Activity,[15],60%
same,Activity,[16],80%
same,Activity,[17],48%
same,Activity,[18],62%
same,Activity,Insulin receptor [19],0%
same,Activity,[20],94%
same,Activity,[21],73%
same,Activity,[22],100%
same,Activity,[23],3.3%
same,Activity,[24],49%
